By IC50 is commonly meant the point on the concentration scale where inhibition reaches its midpoint.

Activity calls are given as the source filed them. The calls are words filed in the database; no cut-off is given here.

2 compounds from ChEMBL document CHEMBL4251661, “Capsicodendrin from Cinnamosma fragrans Exhibits Antiproliferative and Cytotoxic Activity in Human Leukemia Cells: Modulation by Glutathione” (J Nat Prod, 2018) can be followed below.

Data set [1] in a line: Drug level in DMSO-d6 treated with capsicodendrin at 2 mg measured after 1 hr by 1H-NMR spectra analysis. It counts as physicochemical.
For data set [2], the system named is HL-60. Kind of data set: Induction of DNA damage in human HL60 cells assessed as increase in DNA strand breaks at 2 to 5 uM after 1 hr in presence of GSH synthesis inhibitor buthionine sulfoximine by SYBR green dye based comet assay. The format is functional, cell-based. Put shortly:
(§1)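 HL-60 cells (100 000 cells/mL), ±BSO 50 μM for 40 h, moved into HEPES/glucose/salt buffer pH 7.4. Treated 1 h at 37 °C with CPCD 0.5–5 μM or 0.2% DMSO. Cells embedded in low-melt agarose, lysed, held at pH 13, then electrophoresed 30 min at 21 V/cm. SYBR Gold staining; Olive tail moment scored from ≥100 cells. Mean ± SEM of 5 runs.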

The subject of data set [3] is HL-60. In words: Growth inhibition of human HL60 cells after 72 hrs in presence of GSH synthesis inhibitor buthionine sulfoximine by Beckman coulter counting method. It counts as functional, cell-based. The conditions noted are these: HL-60, 72 h. In outline: (§2)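 HL-60 cells in complete RPMI, preincubated 40 h with or without BSO 50 μM, then seeded at 100 000 cells/mL. Treated with CPCD (0.1, 0.2, 0.5 μM) or DMSO (1%) for 72 h at 37 °C, 5% CO2. Cells counted on a Coulter counter; IC50 taken from growth curves. Mean ± SEM of 3–4 separate-day experiments.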

In data set [4] the test system is HL-60. Kind of data set: Induction of apoptosis in human HL60 cells assessed as change in morphology at 0.2 to 0.5 uM after 48 hrs in presence of GSH synthesis inhibitor buthionine sulfoximine by […]. The format is functional, cell-based. In outline:
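HL-60 cells seeded at 100 000 cells/mL; for line 11, first held 40 h ± BSO 50 μM. Exposed to CPCD 0.1–0.5 μM or 0.1% DMSO for 48 h or 48 and 72 h. Washed pellets stained 20 min in the dark at room temperature with Hoechst 33342 (0.013 mg/mL). Fluorescence microscopy; 100–200 cells scored for apoptotic nuclear morphology.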

Data set [5] has as its system K562. In words: Growth inhibition of human K562 cells after 72 hrs in presence of GSH synthesis inhibitor buthionine sulfoximine by Beckman coulter counting method. It counts as functional, cell-based. The following applies: K562, 72 h. Put shortly: (§3)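 K562 cells in DMEM + 10% FBS, preincubated 40 h with or without BSO 50 μM, then seeded at 100 000 cells/mL. Exposed to CPCD or DMSO at 37 °C, 5% CO2; growth assessed after 48 h per figure legend (72 h per methods). Cell number read on a Coulter counter; IC50 calculated from growth curves. Mean ± SEM of 3–4 separate-day runs.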

Data set [6] has as its system HL-60. Kind of data set: Induction of DNA damage in human HL60 cells assessed as increase in DNA strand breaks at 0.5 to 5 uM after 1 hr by SYBR green dye based comet assay. It counts as functional, cell-based. Put shortly: as §1
The test system of data set [7] is HL-60. Kind of data set: Growth inhibition of human HL60 cells at 0.2 to 0.5 uM after 48 hrs in presence of GSH synthesis inhibitor buthionine sulfoximine by Beckman coulter counting method. The format is functional, cell-based.
The test system of data set [8] is HL-60. Kind of data set: Induction of reactive oxygen species generation in human HL60 cells at 1 to 5 uM measured at 2 mins interval for 1 hr by DCFH-DA staining-based fluorescence assay. The format is functional, cell-based. In outline:
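HL-60 cells (1 × 10^6/mL) loaded with DCFH-DA 2 μM in HEPES buffer for 30 min at 37 °C, washed, then treated with vehicle, CPCD 1–5 μM or H2O2 25 μM. Fluorescence read every 2 min up to 1 h, in triplicate wells. Rate expressed as fluorescence units per min.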

Data set [9] has as its system K562. Kind of data set: Growth inhibition of human K562 cells after 72 hrs by Beckman coulter counting method. It counts as functional, cell-based. The conditions noted are these: K562, 72 h. In outline:
as §3

The test system of data set [10] is HL-60. In words: Growth inhibition of human HL60 cells after 72 hrs by Beckman coulter counting method. The format is functional, cell-based. The following applies: HL-60, 72 h. In outline: as §2
Data set [11] can be described thus: Displacement of ThioGlo4 from glutathione measured after 8 hrs by fluorescence assay. The following applies: read-out: Kd(app). In outline: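 GSH (5 μM) incubated with CPCD 0.5–100 μM in 1× PBS for 8 h at 37 °C. ThioGlo IV (10 μM) added to diluted aliquots; unreacted GSH quantified by fluorescence, excitation 400 nm, emission 465 nm.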
Data set [12] concerns HL-60. Kind of data set: Cytotoxicity against human HL60 cells assessed as cell death at 0.2 to 0.5 uM after 48 hrs in presence of GSH synthesis inhibitor buthionine sulfoximine by trypan blue dye exclusion method. The format is functional, cell-based. Put shortly: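 HL-60 cells (RPMI-1640 + 15% FBS, 37 °C, 5% CO2) seeded at 100 000 cells/mL. For line 1, cells were first held 40 h ± BSO 50 μM. They were then exposed to CPCD 0.1–0.5 μM or DMSO for 48 h or 48 and 72 h. Cells were mixed 1:1 with trypan blue and % blue-positive cells counted on a hemocytometer. Mean ± SEM of 3–9 separate-day runs.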

As for `CC(=O)O[C@@H]1C=C(C=O)[C@](O)(C=O)[C@@]2(C)CCCC(C)(C)[C@H]12` [CINNAMODIAL], the Drug metabolism entry in data set [1] is on record as “Metabolite_Detected”.

As for `CC(=O)O[C@@H]1C=C([C@H]2O[C@@H]3OC(O)C4=C[C@@H](OC(C)=O)[C@H]5C(C)(C)CCC[C@]5(C)[C@]43O2)[C@](O)(C=O)[C@@]2(C)CCCC(C)(C)[C@H]12` (some centres not stated), the result with HL-60 [2], in the data set with HL-60 [4], with HL-60 [6] and in the data set on HL-60 [12] was Active. For the same compound, the IC50 lay in the range of 70 to 90 nM with HL-60 [3], 180 to 210 nM in the data set on K562 [5], 360 to 480 nM in the data set with K562 [9] and 200 to 270 nM in the data set with HL-60 [10]. The “growth inhibition (GI)” value in the data set with HL-60 [7] was “Active”. The result in the data set with HL-60 [8] was inactive. Also, in data set [11], the Kd was 7200 nM.
